# Measured values from ChEMBL document CHEMBL4334478, “Isolation, Structural Elucidation, Optical Resolution, and Antineuroinflammatory Activity of Phenanthrene and 9,10-Dihydrophenanthrene Derivatives from Bletilla striata” (J Nat Prod, 2019).
# Tested on: BV-2
# Assay: Antineuroinflammatory activity against mouse BV2 cells assessed as inhibition of LPS-induced NO production incubated for 24 hrs by Griess assay
# Assay type: functional, cell-based
# Settings: Mus musculus, BV-2, 24 h; read-out: IC50; call rule not given here
# In short: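 Griess read-out of nitrite in LPS-stimulated BV-2 microglia, with cell viability checked in parallel by MTT. Minocycline served as positive control. IC50 values are reported as mean ± SEM.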
row,Compound,IC50 [µM]
1,COc1c(O)ccc2c1ccc1c(-c3c(O)cc(OC)c4c3ccc3c(OC)c(O)ccc34)c(O)cc(OC)c12,1
2,COc1ccc2c(ccc3c(Cc4ccc(O)cc4)c(O)cc(OC)c32)c1,82
3,COc1c(O)c(O)cc2ccc3cc(O)ccc3c12,30
4,COc1cc(O)c(Cc2ccc(O)cc2)c2ccc3cc(O)ccc3c12,30.2
5,COc1c(Cc2ccc(O)cc2)c(O)cc2c1-c1ccc(O)cc1CC2,34.6
6,COc1cc(O)cc2c1-c1cc(-c3c(O)cc(OC)c4c3ccc3cc(O)ccc34)c(O)cc1CC2,22.1
7,COc1c(O)cc2c(c1OC)-c1ccc(O)cc1CC2 [ERIANTHRIDIN],93.5
8,COc1cc(O)c2c(c1Cc1ccc(O)cc1)CCc1cc(O)ccc1-2,12 to 30
9,COc1ccc2c(c1O)CCc1c(Cc3ccc(O)cc3)c(O)cc(OC)c1-2,49
10,COc1cc(O)c(-c2c(O)cc(OC)c3c2ccc2cc(O)ccc23)c2c1-c1ccc(O)cc1CC2 [CIRRHOPETALANTHRIN],46.8
11,CN(C)c1ccc(O)c2c1C[C@H]1C[C@H]3[C@H](N(C)C)C(O)=C(C(N)=O)C(=O)[C@@]3(O)C(O)=C1C2=O [MINOCYCLINE],27.2 to 35.7
12,COc1cc([C@H]2Oc3cc4c(cc3[C@@H]2COC(C)=O)-c2c(cc(O)cc2OC)CC4)ccc1O,24.8
13,COc1cc(CCc2cccc(O)c2)c(-c2c(O)cc(O)c3c2CCc2cc(O)ccc2-3)c(OC)c1,60.7
14,COc1cc(O)c2c(c1-c1c(OC)cc(O)c3c1CCc1cc(O)ccc1-3)CCc1cc(O)ccc1-2,39.4

# More lines, now with the values ahead:
row,IC50 [µM],Compound
1,18.5,COc1cc([C@@H]2Oc3cc(OC)c4c(c3[C@H]2CO)CCc2cc(O)ccc2-4)cc(OC)c1O
2,17.9,OC[C@H]1O[C@@H](Oc2ccc(Cc3c(O)ccc4c3CCc3cc(O)ccc3-4)cc2)[C@H](O)[C@@H](O)[C@@H]1O
3,15.2,COc1cc(O)cc2c1-c1ccc(O)cc1CC2
4,12,COc1cc(O)cc2c1-c1cc(-c3c(O)cc(OC)c4c3CCc3cc(O)ccc3-4)c(O)cc1CC2
5,5,COc1cc2c(ccc3c(-c4c(O)cc(OC)c5c4ccc4cc(O)ccc45)c(O)cc(OC)c32)cc1O
6,1.9,COc1cc(O)cc(CCc2cccc(O)c2)c1-c1c(OC)cc(O)c2c1CCc1cc(O)ccc1-2

# Same assay, conditions: bv-2
row,Compound,IC50
1,COc1cc(O)c2c(ccc3cc(O)ccc32)c1-c1c(OC)cc(O)c2c1ccc1cc(O)ccc12,Not Active
